Test results from ChEMBL document CHEMBL1129623, “Effects of multidrug resistance (MDR1) P-glycoprotein expression levels and coordination metal on the cytotoxic potency of multidentate (N4O2) (ethylenediamine)bis[propyl(R-benzylimino)]metal(III) cations” (1996).
Activity calls are given as the source filed them. No cut-off for these calls is given here.

Assays:
[1] = system: KB 3-1; assay: Compound was tested for cytotoxic lethal concentration on R-ENBPI […] complexs in human drug sensitive (KB-3-1)cells parentheses value indicates SEM; assay type: functional; details: read-out: LC50 (the source's name)
In short: (§1)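 Parental KB-3-1 human epidermal carcinoma cells, no immunodetectable P-glycoprotein, 5000/well in 5% FBS medium, 4 h recovery. Complex was added in triplicate wells up to 100 μM, 72 h at 37 °C, 5% CO2. Cells were TCA-fixed and stained with 0.4% SRB, dye dissolved in 10 mM Tris, A490–450. LC50 was from a sigmoid fit of survival versus vehicle control, Smin constrained to zero.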

[2] = system: KB 3-1; assay: Compound was tested for cytotoxic lethal concentration on R-ENBPI In(III) complexs in human drug sensitive (KB-3-1)cells. parentheses value indicates SEM; assay type: functional; details: read-out: LC50 (the source's name); in short: as §1
[3] = system: KB 3-1; assay: (§2) Compound was tested for dependency on R-ENBPI Fe(III) complex in human drug sensitive (KB-3-1)cells.; assay type: functional; details: read-out: LC50 (the source's name)
In short: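 Parameter dependency from the sigmoid fit S={(Smax−Smin)/[1+(C/LC50)^γ]}+Smin of KB-3-1 SRB survival data: 72 h exposure, triplicate wells, up to 100 μM, Smin constrained to zero. It is used to judge overparameterization of the fitted curve.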

[4] = system: KB 3-1; assay: Compound was tested for dependency on R-ENBPI Al(III) complexs in human drug sensitive (KB-3-1)cells.; assay type: functional
In short: (§3)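 KB-3-1 cells were plated at 5000/well in 5% FBS medium and allowed 4 h to recover. Complexes were added in triplicate at concentrations up to 100 μM, then incubated 72 h at 37 °C, 5% CO2. Cells were TCA-fixed and stained with SRB, read at 490–450 nm, and expressed as % of vehicle control. A sigmoid fit with Smin constrained to zero gave LC50 and fit dependencies.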

[5] = system: KB 3-1; assay: as §2; assay type: functional; in short: as §3
[6] = system: KB 3-1; assay: Compound was tested for dependency on R-ENBPI Ga(III) complexs in human drug sensitive (KB-3-1)cells.; assay type: functional; in short: as §3
[7] = system: KB 3-1; assay: Compound was tested for dependency on R-ENBPI In(III) complexs in human drug sensitive (KB-3-1)cells.; assay type: functional; in short: as §3
[8] = system: KB; assay: Compound was tested for coefficient of variation percent on R-ENBPI Fe(III) complex in multi drug resistant (KB-8-5) cells; NA=not applicable; assay type: functional, cell-based; details: Homo sapiens
In short: (§4)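 KB-8-5 multidrug-resistant cells were kept drug-free for 96 h, then plated at 5000/well in 5% FBS medium and allowed 4 h to recover. Complexes were added in triplicate up to 100 μM for 72 h at 37 °C. Survival was read by SRB staining (490–450 nm) relative to vehicle. LC50 came from a sigmoid fit with Smin fixed at zero, giving CV% and dependency statistics.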

[9] = system: KB; assay: Compound was tested for cytotoxic lethal concentration on R-ENBPI Al(III) complex in multi drug resistant (KB-8-5)cells.; assay type: functional; details: Homo sapiens, read-out: LC50 (the source's name)
In short: (§5)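 KB-8-5 cells are colchicine-selected and express modest MDR1 P-glycoprotein. They were kept in drug-free medium for 96 h, then plated at 5000/well in 5% FBS medium and allowed 4 h recovery. Complex was added in triplicate up to 100 μM, with 72 h at 37 °C, 5% CO2. Read-out was SRB staining after TCA fixation, A490–450. LC50 came from a sigmoid fit (Smin=0) of survival relative to vehicle. Values ≥100 μM were not fitted.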

[10] = system: KB; assay: Compound was tested for cytotoxic lethal concentration on R-ENBPI Fe(III) complex in multi drug resistant (KB-8-5)cells.; assay type: functional; details: Homo sapiens, read-out: LC50 (the source's name); in short: as §5
[11] = system: KB; assay: Compound was tested for cytotoxic lethal concentration on R-ENBPI Ga(III) complex in multi drug resistant (KB-8-5)cells.; assay type: functional; details: Homo sapiens, read-out: LC50 (the source's name); in short: as §5
[12] = system: KB; assay: Compound was tested for cytotoxic lethal concentration on R-ENBPI In(III) complex in multi drug resistant (KB-8-5)cells.; assay type: functional; details: Homo sapiens, read-out: LC50 (the source's name); in short: as §5
[13] = system: KB; assay: Compound was tested for dependency on R-ENBPI Al(III) complex in multi drug resistant (KB-8-5)cells.; assay type: functional, Homo sapiens; in short: as §4
[14] = system: KB; assay: Compound was tested for dependency on R-ENBPI Fe(III) complex in multi drug resistant (KB-8-5) cells; NA=not applicable; assay type: functional, cell-based; details: Homo sapiens; in short: as §4
[15] = system: KB; assay: Compound was tested for dependency on R-ENBPI Ga(III) complex in […] (KB-8-5) cells.; assay type: functional; in short: as §4
[16] = system: KB; assay: Compound was tested for dependency on R-ENBPI In(III) complex in multi drug resistant (KB-8-5)cells.; assay type: functional, Homo sapiens; in short: as §4
[17] = system: KB 3-1; assay: Compound was tested for cytotoxic lethal concentration on R-ENBPI Al(III) complexs in human drug sensitive (KB-3-1)cells; assay type: functional; details: read-out: LC50 (the source's name); in short: as §1
[18] = system: KB 3-1; assay: Compound was tested for cytotoxic lethal concentration on R-ENBPI Al(III) complexs in human drug sensitive (KB-3-1)cells. parentheses value indicates SEM; assay type: functional; details: read-out: LC50 (the source's name); in short: as §1
[19] = system: KB 3-1; assay: Compound was tested for cytotoxic lethal concentration on R-ENBPI […] complexs in human drug sensitive (KB-3-1)cells. parentheses value indicates SEM; assay type: functional; details: read-out: LC50 (the source's name); in short: as §1
[20] = system: KB; assay: Compound was tested for coefficient of variation percent on R-ENBPI Al(III) complex in multi drug resistant (KB-8-5) cells; NA=not applicable; assay type: functional, cell-based; details: Homo sapiens; in short: as §4
[21] = system: KB; assay: Compound was tested for coefficient of variation percent on R-ENBPI Ga(III) complex in multi drug resistant (KB-8-5) cells; NA=not applicable; assay type: functional, cell-based; details: Homo sapiens; in short: as §4
[22] = system: KB; assay: Compound was tested for cytotoxic lethal concentration on R-ENBPI Fe(III) complex in multi drug resistant (KB-8-5) cells; NA=not applicable; assay type: functional, cell-based; details: Homo sapiens; in short: as §5
[23] = system: KB; assay: Compound was tested for cytotoxic lethal concentration on R-ENBPI Ga(III) complex in multi drug resistant (KB-8-5) cells; NA=not applicable; assay type: functional, cell-based; details: Homo sapiens; in short: as §5
[24] = system: KB; assay: Compound was tested for dependency on R-ENBPI Al(III) complex in multi drug resistant (KB-8-5) cells; NA=not applicable; assay type: functional, cell-based; details: Homo sapiens; in short: as §4
[25] = system: KB; assay: Compound was tested for dependency on R-ENBPI Ga(III) complex in […] (KB-8-5) cells; NA=not applicable; assay type: functional, cell-based; in short: as §4

SMILES: COc1cccc(/C=N/CCCN2CCN(CCC/N=C/c3cccc(OC)c3O)C2c2cccc(OC)c2O)c1O
- CC50 [1]: < 42.6 µM
- CC50 [2]: 16.6 µM
- CC50 [3]: 9 µM
- Dependency [4]: 0.46
- Dependency [5]: 0.68
- Dependency [6]: 0.45
- Dependency [7]: 0.41
- CV [8]: inactive
- CC50 [9]: < 27.5 µM
- CC50 [10]: > 100 µM
- CC50 [11]: < 110 µM
- CC50 [12]: 24.2 µM
- Dependency [13]: 0.33
- Dependency [14]: inactive
- Dependency [15]: 0.39
- Dependency [16]: 0.36
- CC50 [17]: 11.4 µM

SMILES: COc1cc(O)c(/C=N/CCCN2CCN(CCC/N=C/c3c(O)cc(OC)cc3OC)C2c2c(O)cc(OC)cc2OC)c(OC)c1
- CC50 [18]: < 1.4 µM
- CC50 [19]: 3.7 µM
- CC50 [2]: 63.8 µM
- CC50 [3]: < 1.1 µM
- Dependency [4]: 0.39
- Dependency [5]: 0.23
- Dependency [6]: 0.34
- Dependency [7]: 0.38
- CV [20]: inactive
- CV [8]: inactive
- CV [21]: inactive
- CC50 [9]: > 100 µM
- LC50 [22]: inactive
- LC50 [23]: inactive
- CC50 [12]: 61.8 µM
- Dependency [24]: inactive
- Dependency [14]: inactive
- Dependency [25]: inactive
- Dependency [16]: 0.38
